Test results taken from ChEMBL document CHEMBL1146489, “Aspochalasins I, J, and K: three new cytotoxic cytochalasans of Aspergillus flavipes from the rhizosphere of Ericameria laricifolia of the Sonoran Desert” (J Nat Prod, 2004).

How the values were obtained:
Type in all cases: functional, cell-based
SF-268 = assay: Cytotoxicity against human SF268 cells after 48 hrs by MTT assay; conditions: SF-268, 48 h
In short: (§1)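 Human tumour cells (NCI-H460 lung, MCF-7 breast, SF-268 glioma) exposed to compounds for 48 h in RPMI 1640 with 10% fetal bovine serum; viability read by tetrazolium-based colorimetric MTT assay.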

MCF7 = assay: Cytotoxicity against human MCF7 cells after 48 hrs by MTT assay; conditions: MCF7, 48 h; in short: as §1
NCI-H460 = assay: Cytotoxicity against human NCI-H460 cells after 48 hrs by MTT assay; conditions: NCI-H460, 48 h; in short: as §1

Compound	IC50 (SF-268) [µM]	IC50 (MCF7) [µM]	IC50 (NCI-H460) [µM]
CC1=C[C@@H]2/C=C(\C)CCCC(O)/C=C/C(=O)[C@]23C(=O)N[C@@H](CC(C)C)[C@@H]3[C@@H]1C (stereo partly drawn)	9.5	5	3.5
CC1=C[C@@H]2/C=C(\C)CC[C@H](O)[C@@H](O)/C=C/C(=O)[C@]23C(=O)N[C@@H](CC(C)C)[C@@H]3[C@@H]1C [ASPOCHALASIN C]	3.9	7.7	5
CC1=C[C@@H]2/C=C(\C)CC[C@H](O)[C@H](O)/C=C/C(=O)[C@]23C(=O)N[C@@H](CC(C)C)[C@@H]3[C@@H]1C [ASPOCHALASIN D]	5	5.3	3.4
CC1=C[C@@H]2/C=C(\C)CC[C@H](O)[C@H](O)[C@@H](O)CC(=O)[C@]23C(=O)N[C@@H](CC(C)C)[C@@H]3[C@@H]1C [ASPOCHALASIN E]	52.6	30.4	31.5
CC1=C[C@@H]2/C=C(\C)CC[C@H](O)[C@H](O)/C=C/C(=O)O[C@]23C(=O)N[C@@H](CC(C)C)[C@@H]3[C@@H]1C [ASPOCHALASIN I]	19.9	33.4	22.1
CC1=C[C@@H]2/C=C(\C)CCC[C@H](O)/C=C/C(=O)O[C@]23C(=O)N[C@@H](CC(C)C)[C@@H]3[C@@H]1C [ASPOCHALASIN J]	13.4	14.9	55.2
CO[C@H]1[C@@H](O)CC/C(C)=C/[C@H]2C=C(C)[C@@H](C)[C@H]3[C@H](CC(C)C)NC(=O)[C@]32C(=O)C[C@@H]1O [ASPOCHALASIN K]	19.9	13.1	14.3
CC(=O)O[C@H]1C(=O)[C@@]2(C)[C@H]([C@H](OC(=O)c3ccccc3)[C@]3(O)C[C@H](OC(=O)[C@H](O)[C@@H](NC(=O)c4ccccc4)c4ccccc4)C(C)=C1C3(C)C)[C@]1(OC(C)=O)CO[C@@H]1C[C@@H]2O [PACLITAXEL]	0.0217		0.0095
